Source: PubChem
In the library only some 2.1% were active in any assay of this set; here they are far more common.
IEC-6 tox = cytotoxicity in IEC-6 intestinal epithelial cells, primary screen, cytotoxicity control for KLF5 inhibitor project, cell-based, luminescence; IEC-6 cytotoxicity, luminescence viability; inhibition, % at 5 µM; actives 0.78% (n = 290,000); AID 1825, 2009; in the data active means inhibition above about 22%;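 further: 0% = plate median of test compound wells and 100% = cytotoxic reference compound wells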
Ba/F3 V617F tox = reduced viability of JAK2V617F-dependent Ba/F3 cells, primary screen, JAK2V617F inhibitor project, cell-based, Ba/F3 EpoR-JAK2V617F, luminescence; ATP luminescence; inhibition, % at 5.6 µM; actives 1.1% (n = 220,000); AID 1446, 2008;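 active means inhibition above the campaign mean plus 3 SD over all tested compounds, cut at about 24% in these data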;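 further: cytokine-independent growth of Ba/F3 cells driven by EpoR plus mutant JAK2; 0% = DMSO-treated cells and 100% = JAK inhibitor I control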
b-catenin transl = modulators of beta-catenin nuclear translocation, primary screen, imaging, HeLa cells, immunofluorescence, high-content; nuclear translocation activity, % at 5 µM; actives 0.3% (n = 190,000);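 active means nuclear translocation activity above 50% at 5 µM, with a well cell count of 50 or more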;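 further: per-cell ratio of nuclear to cytoplasmic median beta-catenin stain intensity; plate controls were DMSO negative control for no effect and GSK-3 inhibitor IX positive control for full effect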
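Test system: human HeLa cell line; Doses: 5 µM primary, 0.02–20 µM confirmation; Incubation: 24 h compound exposure, 37°C; Detection: beta-catenin immunofluorescence imaging with DAPI; Read-out: beta-catenin nuclear/cytoplasmic ratio, % activation.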
MT stabilizer = microtubule stabilizers in HeLa cells, primary screen, imaging, high-content imaging; HeLa tubulin immunostaining HCS, 24 h; share of cells brighter than vehicle mean+2SD; % tubulin-high responders, % at 10 µM; actives 0.83% (n = 200,000); AID 2205, 2009;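 active means plate Z-score above 3 for both tubulin-high and condensed-nucleus cell shares, with cell loss under 80%, at 10 µM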;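 further: anti alpha tubulin signal scored within the nucleus-defined area of each cell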
KLF5 inh = KLF5 expression inhibitors, primary screen, DLD-1 cells, luminescence. DLD-1 KLF5 promoter-luciferase reporter. inhibition, % at 5 µM. actives 0.23% (n = 290,000);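 active means inhibition above a per-plate limit of that plate's mean compound inhibition plus 3 SD, cut at about 60% in these data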;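 further: 0% = DMSO wells and 100% = LY294002 at 200 µM; higher means less KLF5 promoter-driven luciferase light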
BaF3 tox = parental Ba/F3 cell viability inhibition, counter-screen for JAK2V617F inhibitor project, murine pro-B, CellTiter-Glo luminescence; inhibition, % at 5.6 µM; AID 1486, 2009; actives 1.1% (n = 220,000); CellTiter-Glo ATP luminescence;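 active means inhibition above a per-campaign cutoff, the mean inhibition of all tested compounds plus 3 SD, cut at about 27% in these data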;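 further: 0% = DMSO wells and 100% = JAK Inhibitor I control wells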
The depositor's hits bear a star; nt = not tested or not shown.

SMILES | IEC-6 tox | Ba/F3 V617F tox | b-catenin transl | MT stabilizer | KLF5 inh | BaF3 tox
Cc1sc2nc3c4ccccc4c(NCc4ccco4)nn3c(=O)c2c1C | -7.4 | 4.0 | 0.4 | 3.8 | 26.2 | 4.0
Cc1nc2c(C)cccn2c1/C(O)=C1\C(=O)C(=O)N(CCN(C)C)C1c1ccccc1 (configuration not stated) | 4.1 | -3.5 | -0.1 | nt | -25.9 | -1.2
COc1ccc(-c2nc(-c3ccccc3)nc(N3CCN(C)CC3)c2C#N)cc1 | 3.7 | 0.9 | nt | 28.0 | -31.4 | 5.9
CCc1ccc(CC2S/C(=C(\C#N)C(C)=O)NC2=O)cc1 (configuration not stated) | 70.1* | -3.8 | 0.0 | 1.8 | -5.7 | 0.4
O=C(CSc1nc2c(c(=O)[nH]1)CCC2)Nc1cccc(F)c1 | 1.6 | nt | nt | nt | -41.3 | nt
O=C1CC(/C=C/c2ccccn2)=Nc2ccccc2N1 | 6.4 | -0.7 | -0.2 | 7.4* | -34.5 | 3.8
O=C1c2ccccc2C(=O)N1CC1=NCCc2ccccc21 | -0.5 | 14.9 | -4.0 | 4.7 | -38.1 | 41.6*
O=C(CCC(=O)N1CCN(c2ccccn2)CC1)Nc1nnc(C(F)(F)F)s1 | -3.6 | -2.3 | 0.5 | nt | -1.4 | -4.6
COc1cc(NC(=O)Cn2cnc(S(=O)(=O)N3CCC(C)CC3)c2)cc(OC)c1OC | 2.9 | nt | nt | nt | -22.6 | nt
CCCn1c(=O)c(C(=O)NNC(=O)c2cccc([N+](=O)[O-])c2)c(O)c2ccccc21 | 4.4 | nt | nt | nt | -11.7 | nt
CCC(C)NC(=O)C1CCN(S(=O)(=O)c2cc([N+](=O)[O-])ccc2Cl)CC1 (configuration not stated) | -1.7 | -0.8 | 1.4 | nt | 10.0 | 0.6
CCC(=O)Nc1nonc1-c1nc2ccccc2n1Cc1cccc2ccccc12 | 4.7 | -0.9 | 100.6* | 13.3 | -3.2 | 4.9
Nc1cccc(C(=O)OCC(=O)Nc2cccc3c2C(=O)c2ccccc2C3=O)c1 | 1.8 | 0.8 | nt | 3.3 | -23.7 | 3.8
O=C(CSCc1c[nH]c(=O)[nH]c1=O)OCC(=O)c1ccc(Br)cc1 | 0.6 | -1.0 | 1.1 | 2.2 | -22.3 | 5.1
COc1cc2c(cc1OC)C(c1ccc3c(c1)OCO3)C1=C(CC(C)(C)CC1=O)N2 (configuration not stated) | -3.0 | 3.0 | -0.5 | 1.9 | -27.9 | 4.1
COc1ccc(-n2nc3c(N4CCC(C(=O)N5CCC(C)CC5)CC4)nnc(C)c3c2C)cc1 | 6.3 | nt | nt | nt | 6.5 | nt
Fc1ccc(-n2cnnn2)c(F)c1 | 5.3 | -5.7 | -2.3 | 1.3 | 1.7 | -1.3
COc1ccc2[nH]c(=O)cc(C(=O)O)c2c1 | 4.6 | -2.3 | -1.0 | 2.8 | -16.7 | 2.1
Cc1onc(-c2ccccc2)c1C(=O)NC(=S)NNC(=O)c1ccccc1O | 1.4 | 101.1* | -2.6 | 3.1 | 21.7 | 83.5*
Cc1ccc(-c2cc[n+](Cc3ccccc3)cc2)cc1 | 4.2 | 85.2* | 1.2 | 2.1 | -18.4 | 73.3*
Cc1cc(/C=C2\Sc3ccccc3N2C)cc(C)[n+]1CC1CCCO1 (configuration not stated) | 11.3 | 99.9* | -3.6 | 3.9 | -5.2 | 75.8*
CC1(C)N=C(N)N=C(N)N1c1cccc(CN)c1 | 2.2 | 61.5* | 0.0 | nt | -30.4 | 57.9*
COC(=O)c1cc(C(=O)N2CCN(c3ncccn3)CC2)cc([N+](=O)[O-])c1 | -5.2 | nt | nt | nt | -7.5 | nt
CC1=C/C(=N\OS(=O)(=O)c2ccccc2)C(C(C)C)=CC1=O | -4.4 | 86.3* | -1.9 | 2.6 | 11.4 | 77.9*
CCN(CC)c1ccc(-c2nn3c(-c4cccnc4)nnc3s2)cc1 | -2.8 | -4.1 | 6.0 | 38.3* | -35.4 | 4.6
CN(c1ccccc1)S(=O)(=O)c1ccc(Cl)c(C(=O)Nc2ccc(-c3nc4ccccc4[nH]3)cc2)c1 | -6.1 | 2.3 | -0.9 | 17.2* | -49.3 | 14.9
O=C(O)C(Oc1ccc2cc(-c3ccc(Cl)cc3)c(=O)oc2c1)c1ccccc1 (configuration not stated) | 4.3 | nt | nt | nt | -21.5 | nt
CC(C)Oc1ccc(C(=O)OCC(=O)NCCNC(=O)COC(=O)c2ccc(OC(C)C)cc2)cc1 | 2.4 | nt | nt | nt | -24.4 | nt
CCC(C)(C)c1ccc(OCCCC[n+]2ccc(C)cc2)c(C(C)(C)CC)c1 | 21.4 | 101.7* | 9.0 | 57.0 | 34.9 | 102.9*
Cc1nc2c3ccccc3n(Cc3ccccc3F)c2s1 | -1.7 | 4.1 | -1.7 | 2.9 | -17.0 | 7.9
